Laboratory results: ChEMBL document CHEMBL4014350, “Alkoxyurea-Based Histone Deacetylase Inhibitors Increase Cisplatin Potency in Chemoresistant Cancer Cell Lines” (J Med Chem, 2017)
pIC50: −log10 of the molar value. Active and inactive are the calls of the source. The calls are words filed in the database; no cut-off is given here.

What was measured:
[1] = target: T1, Histone deacetylase 1/6 (Homo sapiens) (UniProt Q13547+Q9UBN7); experiment: Inhibition of HDAC1/HDAC6 in human Cal27CisR cells assessed as potentiation of 5 uM cisplatin-induced cytotoxicity by measuring combination index at 400 uM preincubated for 48 hrs followed by cisplatin treatment measured after 72 hrs by MTT assay; type: cell-based
In short: (§1)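 Cal27 and cisplatin-resistant Cal27CisR cells were preincubated with the HDAC inhibitor for 48 h, then given cisplatin in combination. Viability was read by MTT after 72 h. The combination index was computed by the Chou–Talalay method: CI > 1 is antagonism, CI = 1 is additive, and CI < 0.9 is synergism. Points with fraction affected below 0.20 were flagged.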

[2] = system: CAL-27; experiment: Potentiation of 1 uM cisplatin-induced cytotoxicity against human CAL27 cells assessed as decrease in cell viability by measuring combination index at 400 uM preincubated for 48 hrs followed by cisplatin treatment measured after 72 hrs by MTT assay; type: functional
In short: (§2)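 HDAC inhibitor was added 48 h before cisplatin, then cells were exposed to cisplatin for 72 h and viability was read by MTT assay. Combination index was computed by the Chou–Talalay method: CI > 1 is antagonism, CI = 1 additive, CI < 0.9 synergism. Points with fraction affected below 0.20 were flagged.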

[3] = system: CAL-27; experiment: Potentiation of 0.316 uM cisplatin-induced cytotoxicity against human CAL27 cells assessed as decrease in cell viability by measuring combination index at 300 uM preincubated for 48 hrs followed by cisplatin treatment measured after 72 hrs by MTT assay; type: functional; conditions: in the assay text read “at 300 nM” for “at 300 uM”; in short: as §1
[4] = system: CAL-27; experiment: Potentiation of 5 uM cisplatin-induced cytotoxicity against human CAL27 cells assessed as decrease in cell viability by measuring combination index at 100 uM preincubated for 48 hrs followed by cisplatin treatment measured after 72 hrs by MTT assay; type: functional; conditions: in the assay text read “at 100 nM” for “at 100 uM”; in short: as §2
[5] = target: T1, Histone deacetylase 1/6 (Homo sapiens); experiment: Inhibition of HDAC1/HDAC6 in human Cal27CisR cells assessed as potentiation of 20 uM cisplatin-induced cytotoxicity by measuring combination index at 200 nM preincubated for 48 hrs followed by cisplatin treatment measured after 72 hrs by MTT assay
[6] = system: CAL-27; experiment: Induction of apoptosis in human CAL27 cells at 1 uM for 48 hrs by propidium iodide dye-based flow cytometry; type: functional, cell-based
[7] = target: T1, Histone deacetylase 1/6 (Homo sapiens); experiment: Inhibition of HDAC1/HDAC6 in human Cal27CisR cells assessed as potentiation of 3.16 uM cisplatin-induced cytotoxicity by measuring combination index at 200 uM preincubated for 48 hrs followed by cisplatin treatment measured after 72 hrs by MTT assay; type: cell-based
In short: (§3)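 Cal27CisR cells preincubated 48 h with the HDAC inhibitor, then exposed to cisplatin for 72 h. Viability read by MTT. Combination index calculated by the Chou–Talalay method: CI > 1 antagonism, CI = 1 additive, CI < 0.9 synergism. Points with fraction affected below 0.20 are flagged. Values are the mean of three experiments.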

[8] = system: CAL-27; experiment: Potentiation of 5 uM cisplatin-induced cytotoxicity against human CAL27 cells assessed as decrease in cell viability by measuring combination index at 300 uM preincubated for 48 hrs followed by cisplatin treatment measured after 72 hrs by MTT assay; type: functional; conditions: in the assay text read “at 300 nM” for “at 300 uM”; in short: as §2
[9] = target: T1, Histone deacetylase 1/6 (Homo sapiens); experiment: Inhibition of HDAC1/HDAC6 in human Cal27CisR cells assessed as potentiation of 5 uM cisplatin-induced cytotoxicity by measuring combination index at 300 nM preincubated for 48 hrs followed by cisplatin treatment measured after 72 hrs by MTT assay
[10] = target: T1, Histone deacetylase 1/6 (Homo sapiens); experiment: Inhibition of HDAC1/HDAC6 in human Cal27CisR cells assessed as potentiation of 20 uM cisplatin-induced cytotoxicity by measuring combination index at 400 nM preincubated for 48 hrs followed by cisplatin treatment measured after 72 hrs by MTT assay
[11] = system: CAL-27; experiment: Potentiation of 5 uM cisplatin-induced cytotoxicity against human CAL27 cells assessed as decrease in cell viability by measuring combination index at 200 uM preincubated for 48 hrs followed by cisplatin treatment measured after 72 hrs by MTT assay; type: functional; conditions: in the assay text read “at 200 nM” for “at 200 uM”; in short: as §2
[12] = target: T1, Histone deacetylase 1/6 (Homo sapiens); experiment: Inhibition of HDAC1/HDAC6 in human Cal27CisR cells assessed as potentiation of 1 uM cisplatin-induced cytotoxicity by measuring combination index at 600 uM preincubated for 48 hrs followed by cisplatin treatment measured after 72 hrs by MTT assay; type: cell-based; in short: as §3
[13] = target: T1, Histone deacetylase 1/6 (Homo sapiens); experiment: Inhibition of HDAC1/HDAC6 in human Cal27CisR cells assessed as potentiation of 10 uM cisplatin-induced cytotoxicity by measuring combination index at 200 uM preincubated for 48 hrs followed by cisplatin treatment measured after 72 hrs by MTT assay; type: cell-based; in short: as §3
[14] = system: CAL-27; experiment: Potentiation of 2 uM cisplatin-induced cytotoxicity against human CAL27 cells assessed as decrease in cell viability by measuring combination index at 300 uM preincubated for 48 hrs followed by cisplatin treatment measured after 72 hrs by MTT assay; type: functional; conditions: in the assay text read “at 300 nM” for “at 300 uM”; in short: as §2
[15] = Inhibition of HDAC in human A2780 cells using Boc-Lys(epsilon-Ac)-AMC as substrate preincubated for 18 hrs followed by substrate addition measured after 3 hrs by fluorescence assay; type: cell-based
[16] = target: T1, Histone deacetylase 1/6 (Homo sapiens); experiment: Inhibition of HDAC1/HDAC6 in human Cal27CisR cells assessed as potentiation of 3.16 uM cisplatin-induced cytotoxicity by measuring combination index at 700 nM preincubated for 48 hrs followed by cisplatin treatment measured after 72 hrs by MTT assay
[17] = target: T1, Histone deacetylase 1/6 (Homo sapiens); experiment: Inhibition of HDAC1/HDAC6 in human Cal27CisR cells assessed as potentiation of 10 uM cisplatin-induced cytotoxicity by measuring combination index at 700 nM preincubated for 48 hrs followed by cisplatin treatment measured after 72 hrs by MTT assay
[18] = system: CAL-27; experiment: Potentiation of 0.316 uM cisplatin-induced cytotoxicity against human CAL27 cells assessed as decrease in cell viability by measuring combination index at 200 uM preincubated for 48 hrs followed by cisplatin treatment measured after 72 hrs by MTT assay; type: functional; conditions: in the assay text read “at 200 nM” for “at 200 uM”; in short: as §1
[19] = target: T1, Histone deacetylase 1/6 (Homo sapiens); experiment: Inhibition of HDAC1/HDAC6 in human Cal27CisR cells assessed as potentiation of 10 uM cisplatin-induced cytotoxicity by measuring combination index at 300 uM preincubated for 48 hrs followed by cisplatin treatment measured after 72 hrs by MTT assay; type: cell-based; in short: as §3
[20] = system: CAL-27; experiment: Potentiation of 1 uM cisplatin-induced cytotoxicity against human CAL27 cells assessed as decrease in cell viability by measuring combination index at 200 uM preincubated for 48 hrs followed by cisplatin treatment measured after 72 hrs by MTT assay; type: functional; in short: as §1
[21] = system: CAL-27; experiment: Potentiation of 0.5 uM cisplatin-induced cytotoxicity against human CAL27 cells assessed as decrease in cell viability by measuring combination index at 200 uM preincubated for 48 hrs followed by cisplatin treatment measured after 72 hrs by MTT assay; type: functional; in short: as §1

T1 sequence (Q13547 whole entry, looked up): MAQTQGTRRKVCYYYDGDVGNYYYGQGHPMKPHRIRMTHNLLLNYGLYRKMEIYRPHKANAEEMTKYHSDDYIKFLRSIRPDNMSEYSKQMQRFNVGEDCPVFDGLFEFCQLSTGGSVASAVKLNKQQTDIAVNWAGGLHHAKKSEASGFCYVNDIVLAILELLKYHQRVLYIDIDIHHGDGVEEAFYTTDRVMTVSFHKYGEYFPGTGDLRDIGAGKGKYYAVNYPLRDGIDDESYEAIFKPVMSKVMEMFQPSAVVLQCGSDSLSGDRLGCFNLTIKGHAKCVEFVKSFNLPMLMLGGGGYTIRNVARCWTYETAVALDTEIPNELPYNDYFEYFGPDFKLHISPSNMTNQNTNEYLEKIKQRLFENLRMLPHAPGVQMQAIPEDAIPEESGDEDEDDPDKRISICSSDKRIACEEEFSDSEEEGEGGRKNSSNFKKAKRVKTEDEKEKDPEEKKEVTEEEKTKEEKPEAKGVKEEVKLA
T1 sequence (Q9UBN7 whole entry, looked up): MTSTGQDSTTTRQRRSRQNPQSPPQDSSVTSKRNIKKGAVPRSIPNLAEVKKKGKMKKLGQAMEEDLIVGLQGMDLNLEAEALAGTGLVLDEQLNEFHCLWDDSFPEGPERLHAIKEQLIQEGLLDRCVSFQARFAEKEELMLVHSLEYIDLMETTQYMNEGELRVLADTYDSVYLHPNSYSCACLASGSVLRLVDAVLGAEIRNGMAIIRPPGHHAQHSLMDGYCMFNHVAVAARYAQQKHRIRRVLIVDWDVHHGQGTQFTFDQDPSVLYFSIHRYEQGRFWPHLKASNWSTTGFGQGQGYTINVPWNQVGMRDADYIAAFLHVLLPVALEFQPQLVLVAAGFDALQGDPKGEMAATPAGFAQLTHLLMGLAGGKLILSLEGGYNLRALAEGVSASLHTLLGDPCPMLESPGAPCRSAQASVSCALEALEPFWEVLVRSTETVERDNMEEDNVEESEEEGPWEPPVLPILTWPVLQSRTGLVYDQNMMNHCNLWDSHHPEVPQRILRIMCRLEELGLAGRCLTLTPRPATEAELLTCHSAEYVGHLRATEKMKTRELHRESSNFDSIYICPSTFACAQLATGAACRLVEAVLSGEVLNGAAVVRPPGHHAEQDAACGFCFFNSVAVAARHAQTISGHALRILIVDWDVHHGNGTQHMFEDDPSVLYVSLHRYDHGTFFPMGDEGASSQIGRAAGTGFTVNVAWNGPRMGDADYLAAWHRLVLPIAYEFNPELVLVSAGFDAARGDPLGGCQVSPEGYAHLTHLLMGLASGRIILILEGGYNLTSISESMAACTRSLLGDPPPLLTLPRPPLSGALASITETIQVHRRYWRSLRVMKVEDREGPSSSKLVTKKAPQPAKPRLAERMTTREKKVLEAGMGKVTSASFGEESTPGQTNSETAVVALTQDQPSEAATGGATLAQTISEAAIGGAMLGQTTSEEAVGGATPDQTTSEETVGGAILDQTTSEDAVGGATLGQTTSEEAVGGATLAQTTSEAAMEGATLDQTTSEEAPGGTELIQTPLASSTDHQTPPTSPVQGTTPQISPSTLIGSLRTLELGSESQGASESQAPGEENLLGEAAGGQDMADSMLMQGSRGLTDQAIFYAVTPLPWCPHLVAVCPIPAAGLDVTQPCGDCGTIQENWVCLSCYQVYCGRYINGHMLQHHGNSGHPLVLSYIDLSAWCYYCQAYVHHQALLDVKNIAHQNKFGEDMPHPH

COc1cc(NC(=O)NOCCCCCC(=O)NO)c2nccc(C)c2c1
CI [1]: 0.56 | CI [2]: 0.39 | CI [3]: <0.2 | CI [4]: 0.5 | CI [5]: 0.33 | Activity [6]: inactive | CI [7]: < 0.2 | CI [8]: 0.25 | CI [9]: < 0.2 | CI [10]: 0.28 | CI [11]: 0.29 | CI [12]: < 0.2 | CI [13]: 0.48 | CI [14]: 0.31 | pIC50 [15]: 6.05 | CI [16]: 0.28 | CI [17]: 0.21 | CI [18]: <0.2 | CI [19]: 0.43 | CI [20]: 0.76 | CI [21]: <0.2

COc1cc(NC(=O)NOCCCCCC(=O)NO)c2ncccc2c1
CI [12]: < 0.2 | pIC50 [15]: 6.00 | CI [16]: 0.56 | CI [17]: 0.33

COc1cc(NC(=O)NOCCCCCC(=O)NO)c2nc(OC)cc(C)c2c1
CI [1]: 0.19 | CI [2]: 0.51 | CI [3]: <0.2 | CI [4]: 0.26 | CI [5]: 0.19 | Activity [6]: inactive | CI [7]: 0.87 | CI [8]: 0.32 | CI [9]: 0.25 | CI [10]: 0.16 | CI [11]: 0.22 | CI [12]: 0.56 | CI [13]: 0.21 | CI [14]: 0.38 | pIC50 [15]: 5.77 | CI [16]: 0.28 | CI [17]: 0.2 | CI [18]: <0.2 | CI [19]: 0.18 | CI [20]: 0.82 | CI [21]: 0.96
